In ChEMBL document CHEMBL4732100, “Water-soluble inhibitors of ABCG2 (BCRP) - A fragment-based and computational approach” (Eur J Med Chem, 2021):
≈ marks a conversion by molar mass, not a printed value.

Experiments:
[1] = molecular target: T1, Broad substrate specificity ATP-binding cassette transporter ABCG2 (Homo sapiens, UniProt Q9UNQ0); test: Inhibition of human ABCG2 in human MCF7/Topo cells assessed as accumulation of substrate Hoechst […] stain measured after 2 hrs by fluorometric microplate reader assay; format: cell-based
T1 sequence (Q9UNQ0 whole entry): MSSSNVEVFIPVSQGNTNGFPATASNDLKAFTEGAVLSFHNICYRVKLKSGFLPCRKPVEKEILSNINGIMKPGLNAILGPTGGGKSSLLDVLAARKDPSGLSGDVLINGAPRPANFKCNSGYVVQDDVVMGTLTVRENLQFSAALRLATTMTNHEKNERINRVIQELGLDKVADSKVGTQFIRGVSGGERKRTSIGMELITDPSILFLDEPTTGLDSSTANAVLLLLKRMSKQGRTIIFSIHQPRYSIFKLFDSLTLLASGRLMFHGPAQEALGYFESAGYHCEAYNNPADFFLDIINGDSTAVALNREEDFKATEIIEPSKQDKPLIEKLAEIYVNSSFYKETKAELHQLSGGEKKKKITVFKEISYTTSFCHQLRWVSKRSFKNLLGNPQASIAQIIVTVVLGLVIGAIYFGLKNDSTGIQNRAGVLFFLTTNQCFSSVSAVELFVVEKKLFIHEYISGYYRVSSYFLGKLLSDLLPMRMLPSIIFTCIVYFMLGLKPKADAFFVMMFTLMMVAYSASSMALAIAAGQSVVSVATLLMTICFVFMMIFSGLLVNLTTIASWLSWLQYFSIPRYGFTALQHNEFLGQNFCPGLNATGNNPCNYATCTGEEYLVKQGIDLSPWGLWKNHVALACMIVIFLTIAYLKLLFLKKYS

ABCG2 [2] = molecular target: T2, ABCG2 (Homo sapiens, UniProt Q9UNQ0); test: Inhibition of human ABCG2 in human MCF7/Topo cells assessed as accumulation of substrate Hoechst […] stain at 10 uM measured after 2 hrs by fluorometric microplate reader assay relative to FTC; format: cell-based; settings: read-out: Imax
T2 sequence (Q9UNQ0 whole entry): T1 sequence (Q9UNQ0 whole entry)

[3] = molecular target: ATP-dependent translocase ABCB1 (Homo sapiens, UniProt P08183); test: Inhibition of ABCB1 in human KB-V1 cells assessed as accumulation of substrate calcein-AM stain measured after 10 mins by fluorometric microplate reader assay; format: cell-based
Chain of ATP-dependent translocase ABCB1 (P08183 whole entry): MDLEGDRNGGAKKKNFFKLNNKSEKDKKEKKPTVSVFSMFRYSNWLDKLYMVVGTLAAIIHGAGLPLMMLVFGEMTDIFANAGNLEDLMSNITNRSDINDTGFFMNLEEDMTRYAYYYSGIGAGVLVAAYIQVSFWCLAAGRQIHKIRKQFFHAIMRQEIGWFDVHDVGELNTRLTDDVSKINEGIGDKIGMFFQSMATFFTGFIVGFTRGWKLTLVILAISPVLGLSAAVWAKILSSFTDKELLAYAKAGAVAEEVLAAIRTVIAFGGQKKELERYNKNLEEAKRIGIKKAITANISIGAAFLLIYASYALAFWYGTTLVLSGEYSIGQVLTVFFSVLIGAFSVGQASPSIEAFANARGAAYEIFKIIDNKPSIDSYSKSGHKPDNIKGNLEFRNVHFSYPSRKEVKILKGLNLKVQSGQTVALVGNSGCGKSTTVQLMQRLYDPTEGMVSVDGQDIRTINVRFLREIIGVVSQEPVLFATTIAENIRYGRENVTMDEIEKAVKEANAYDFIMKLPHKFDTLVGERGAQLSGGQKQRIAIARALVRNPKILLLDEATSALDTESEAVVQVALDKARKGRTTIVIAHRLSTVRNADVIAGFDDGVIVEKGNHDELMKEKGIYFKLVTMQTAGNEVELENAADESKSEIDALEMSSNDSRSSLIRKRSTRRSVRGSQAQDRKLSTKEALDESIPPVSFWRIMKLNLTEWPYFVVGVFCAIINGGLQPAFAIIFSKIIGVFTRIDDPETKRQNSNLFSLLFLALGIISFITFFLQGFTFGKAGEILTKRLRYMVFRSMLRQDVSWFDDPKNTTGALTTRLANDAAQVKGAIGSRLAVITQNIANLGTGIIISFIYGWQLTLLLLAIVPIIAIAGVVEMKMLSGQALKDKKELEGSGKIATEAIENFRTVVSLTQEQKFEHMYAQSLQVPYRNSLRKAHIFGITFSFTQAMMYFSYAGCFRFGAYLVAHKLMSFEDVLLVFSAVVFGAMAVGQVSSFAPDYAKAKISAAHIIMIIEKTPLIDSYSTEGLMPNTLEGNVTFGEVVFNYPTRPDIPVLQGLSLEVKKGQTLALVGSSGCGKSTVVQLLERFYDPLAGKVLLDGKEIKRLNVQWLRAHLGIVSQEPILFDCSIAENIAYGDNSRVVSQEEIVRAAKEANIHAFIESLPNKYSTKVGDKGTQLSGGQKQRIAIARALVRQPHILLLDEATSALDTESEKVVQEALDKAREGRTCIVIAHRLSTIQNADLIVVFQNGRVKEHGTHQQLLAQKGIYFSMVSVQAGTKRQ
How it was run: (§1)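 KB-V1 cells (ABCB1-overexpressing KB variant) kept under 330 nM vinblastine. Calcein-AM accumulation read by fluorescence after intracellular cleavage to calcein. Compounds tested up to 100 µM. Inhibition is normalized to 10 µM tariquidar set to 100% (Imax). Mean ± SEM from ≥3 experiments in triplicate.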

[4] = Inhibition of human ABCC1 expressed in MDCK-MRP1 cells assessed as accumulation of substrate calcein-AM stain measured after 1 hr by fluorometric microplate reader assay; format: cell-based, Canis lupus familiaris
How it was run: (§2)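 MDCK.2 cells transfected with human ABCC1 (MDCK.2-MRP1), trypsinized with 2X trypsin/EDTA for 30 min. Calcein-AM accumulation measured fluorometrically. Compounds tested up to 100 µM. Inhibition is normalized to 30 µM reversan set to 100% (Imax). Mean ± SEM from ≥3 experiments in triplicate.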

[5] = Thermodynamic solubility of compound in PBS at pH 7.4 […] by shake-flask method; format: physicochemical; settings: buffer
[6] = Kinetic solubility of compound in PBS at pH 7.4 measured after 2 hrs by turbidimetric measurement; settings: read-out: Kinetic_solubility
ABCB1 = ABCB1 (Homo sapiens, UniProt P08183); test: Inhibition of ABCB1 in human KB-V1 cells assessed as accumulation of substrate calcein-AM stain at 10 uM measured after 10 mins by fluorometric microplate reader assay relative to Tariquidar; format: cell-based; settings: probe calcein-AM, read-out: Imax; how it was run: as §1
Chain of ABCB1 (P08183 whole entry): as above

MDCK-MRP1 = test: Inhibition of human ABCC1 expressed in MDCK-MRP1 cells assessed as accumulation of substrate calcein-AM stain at 30 uM measured after 1 hr by fluorometric microplate reader assay relative to Reversan; format: cell-based; settings: Canis lupus familiaris; how it was run: as §2
[7] = Cytotoxicity against human MCF7/Topo cells assessed as inhibition of cell proliferation at 1 uM measured by crystal violet based microplate reader assay
How it was run: (§3)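 MCF-7/Topo cells grown in DMEM/High with 2% (v/v) 200 mM L-glutamine and 10% FCS at 37 °C, 5% CO2, kept under 550 nM topotecan. Long-term incubation with inhibitor. Value given as corrected T/C = (T−C0)/(C−C0)·100 from absorbance; cytocidal effect (T−C0)/C0·100 when T<C0. Mean ± SEM of two to three experiments, each in octuplicate.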

ABCG2 [8] = molecular target: T2, ABCG2; test: Substrate activity at ABCG2 in human MCF7/Topo cells assessed as increase in ATPase activity measured after 1 hr by colorimetric assay relative to sulfasalazine; format: cell-based; settings: read-out: Imax
How it was run: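 Membranes prepared from MCF-7/Topo cells: homogenized in TMEP buffer pH 7 with protease inhibitors, 500 g spin, then 100,000 g for 1 h. Released inorganic phosphate read by molybdenum blue reaction. Basal activity set to 0% and 30 µM sulfasalazine to 100%. Concentration-response data; mean ± SEM of ≥3 experiments in triplicate.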

[9] = Stability of compound in human plasma at 200 uM measured up to 24 hrs by HPLC-MS analysis; format: ADME, cell-free
How it was run: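 Compound from 10 mM DMSO stock incubated in human CPD plasma at 37 °C for up to 24 h. Samples filtered (0.2 µm). Analyzed by RP-HPLC on a C8 column with acetonitrile/0.05% aq TFA gradient 20:80→95:5 over 12 min and UV detection at 220 nm. HPLC-MS run at 0 h and 24 h.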

[10] = Cytotoxicity against human MCF7/Topo cells assessed as inhibition of cell proliferation at 10 uM measured by crystal violet based microplate reader assay; how it was run: as §3

SMILES	IC50 ([1]; read-out: IC50) [nM]	Emax at 2 h, 10 µM (ABCG2 [2]) [%]	IC50 ([3]; kb-v1)	IC50 [4]	Therm_solubility [5] [nM]	solubility kinetic at 2 h [6] [µM]	IC50 ([1]; mcf7/topo)	IC50 ([3]; read-out: IC50) [nM]	Emax at 10 min, 10 µM (ABCB1) [%]	IC50 ([4]; read-out: IC50) [nM]	Imax (MDCK-MRP1) [%]	Activity [7]	Emax at 1 h (ABCG2 [8]) [%]	Stabilty [9]	Activity [10]
CCC(=O)c1ccc(-c2cn(-c3ccc(CCN4CCc5cc(OC)c(OC)cc5C4)cc3)nn2)cc1NC(=O)c1cc(=O)c2ccccc2o1	80	65	Not Active	Not Active	149	7 (≈ 4.79 µg/mL)	–	–	–	–	–	–	–	–	–
CCC(=O)c1ccc(-c2cn(-c3ccc(CCN4CCc5cc(OC)c(OC)cc5C4)cc3)nn2)cc1NC(=O)c1ccc2c(n1)CCCC2	180	63	Not Active	Not Active	< 100	7 (≈ 4.7 µg/mL)	–	–	–	–	–	–	–	–	–
CCC(=O)c1ccc(-c2cn(-c3ccc(CCN4CCc5cc(OC)c(OC)cc5C4)cc3)nn2)cc1NC(=O)c1cccc(Cl)n1	116	95	Not Active	Not Active	< 100	1 (≈ 0.651 µg/mL)	–	–	–	–	–	–	–	–	–
Cc1ccc(-c2cn(CCO)nn2)c(NC(=O)c2cc(=O)c3ccccc3o2)c1	447	91	Not Active	Not Active	< 100	3 (≈ 1.17 µg/mL)	–	–	–	–	–	–	–	–	–
CCC(=O)c1ccc(-c2cn(CC(=O)O)nn2)cc1NC(=O)c1cc(=O)c2ccccc2o1	–	–	Not Active	Not Active	–	10 (≈ 4.46 µg/mL)	Not Active	–	–	–	–	–	–	–	–
CCC(=O)c1ccc(-c2cn(-c3ccc(CCN4CCc5cc(OC)c(OC)cc5C4)cc3)nn2)cc1NC(=O)c1ccc2ccccc2c1	249	70	Not Active	Not Active	< 100	3 (≈ 2 µg/mL)	–	–	–	–	–	–	–	–	–
CCC(=O)c1ccc(-c2cn(CCN3CCOCC3)nn2)cc1NC(=O)c1cc(=O)c2ccccc2o1	312	95	–	–	999	10 (≈ 5.02 µg/mL)	–	1340	92	2080	66	Non-Toxic	–	–	–
CCC(=O)c1ccc(-c2cn(CCN3CCCC3)nn2)cc1NC(=O)c1cc(=O)c2ccccc2o1	158	70	Not Active	Not Active	1483	30 (≈ 14.6 µg/mL)	–	–	–	–	–	–	–	–	–
COC(=O)c1ccc(-c2cn(-c3ccc(CCN4CCc5cc(OC)c(OC)cc5C4)cc3)nn2)cc1NC(=O)c1ccc2ccccc2n1	–	–	Not Active	–	–	–	–	–	–	–	–	–	–	–	–
Cc1ccc(-c2cn(CCN3CCCC3)nn2)c(NC(=O)c2cc(=O)c3ccccc3o2)c1	109	103	Not Active	Not Active	1228	7 (≈ 3.1 µg/mL)	–	–	–	–	–	–	29	Stable	–
CCC(=O)c1ccc(-c2cn(CCO)nn2)cc1NC(=O)c1cc(=O)c2ccccc2o1	> 1100	> 71	–	–	575	3 (≈ 1.3 µg/mL)	–	> 2290	> 41	> 1960	> 33	–	–	–	–
CCC(=O)c1ccc(-c2cn(-c3ccc(CCN4CCc5cc(OC)c(OC)cc5C4)cc3)nn2)cc1NC(=O)c1cccc(O)n1	328	75	–	Not Active	855	7 (≈ 4.43 µg/mL)	–	> 18500	> 14	–	–	–	–	–	–
COc1cc2c(cc1OC)CN(CCc1ccc(-n3cc(-c4ccccc4)nn3)cc1)CC2	3610	41	Not Active	Not Active	–	–	–	–	–	–	–	–	–	–	–
CCC(=O)c1ccc(-c2cn(-c3ccc(CCN4CCc5cc(OC)c(OC)cc5C4)cc3)nn2)cc1NC(=O)c1cccc(OC)n1	322	92	Not Active	Not Active	< 100	7 (≈ 4.53 µg/mL)	–	–	–	–	–	Non-Toxic	–	–	–
CCC(=O)c1ccc(-c2cn(-c3ccc(CCN4CCc5cc(OC)c(OC)cc5C4)cc3)nn2)cc1NC(=O)c1cc2ccccc2o1	120	78	Not Active	Not Active	< 100	7 (≈ 4.59 µg/mL)	–	–	–	–	–	–	–	–	–
CCC(=O)c1ccc(-c2cn(-c3ccc(CCN4CCc5cc(OC)c(OC)cc5C4)cc3)nn2)cc1NC(=O)c1cccc([N+](=O)[O-])n1	70	91	Not Active	Not Active	< 100	10 (≈ 6.62 µg/mL)	–	–	–	–	–	–	–	–	–
COC(=O)c1ccc(Br)cc1NC(=O)c1cc(=O)c2ccccc2o1	140	91	Not Active	Not Active	109	10 (≈ 4.02 µg/mL)	–	–	–	–	–	–	–	–	–
CCC(=O)c1ccc(-c2cn(-c3ccc(CCN4CCc5cc(OC)c(OC)cc5C4)cc3)nn2)cc1NC(=O)c1ccc2ccccc2n1	–	–	Not Active	–	78	3 (≈ 2 µg/mL)	–	–	–	–	–	–	–	–	–
CCC(=O)c1ccc(-c2cn(-c3ccc(CCN4CCc5cc(OC)c(OC)cc5C4)cc3)nn2)cc1NC(=O)c1ccc(OC)cn1	116	68	–	Not Active	119	3 (≈ 1.94 µg/mL)	–	> 2780	> 13	–	–	–	–	–	–
CCC(=O)c1ccc(-c2cn(-c3ccc(CCN4CCc5cc(OC)c(OC)cc5C4)cc3)nn2)cc1NC(=O)c1cccc(N)n1	82	75	Not Active	Not Active	< 100	10 (≈ 6.32 µg/mL)	–	–	–	–	–	–	–	–	–
CCC(=O)c1ccc(-c2cn(-c3ccc(CCN4CCc5cc(OC)c(OC)cc5C4)cc3)nn2)cc1NC(=O)c1cccc(C)n1	166	81	–	Not Active	445	3 (≈ 1.89 µg/mL)	–	> 9970	> 19	–	–	–	–	–	–
COC(=O)c1ccc(Br)cc1NC(=O)c1ccc2ccccc2n1	1920	86	Not Active	Not Active	–	–	–	–	–	–	–	–	–	–	–
Cc1ccc(-c2cn(CCN3CCOCC3)nn2)c(NC(=O)c2cc(=O)c3ccccc3o2)c1	188	108	–	–	1144	10 (≈ 4.6 µg/mL)	–	> 1600	> 13	> 1470	> 22	–	46	–	Non-Toxic
